The test system of experiment [1] is Osteoblast. The experiment can be described thus: Reversal of increase in ER.DNA complex in rat primary osteoblast cells at 1 uM by RT-PCR in presence of PP2. It counts as functional, cell-based.
Experiment [2] relates to MC3T3-E1. As to the kind of experiment: Increase in BMP2 expression in mouse MC3T3-E1 cells expressing pBMP2delta1 mutant at 1 uM after 4 hrs by luciferase method relative to control. It counts as functional, cell-based. Put shortly:
(§1)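 MC3T3-E1 cells transfected with BMP-2 promoter–luciferase constructs (full promoter or deletions), treated with 1 μm or vehicle for 4 h; Dual-Luciferase assay; means ± S.D.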

The subject of experiment [3] is MC3T3-E1. As to the kind of experiment: Increase in BMP2 expression in mouse MC3T3-E1 cells expressing pBMP2delta2 mutant at 1 uM after 4 hrs by luciferase method relative to control. It counts as functional, cell-based. Put shortly:
as §1

Experiment [4] relates to MC3T3-E1. The experiment can be described thus: Reversal of induction in ER.DNA complex in mouse MC3T3-E1 cells at 1 uM by RT-PCR in presence of tamoxifen. The experiment is classed as functional, cell-based. In short, it runs like this: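 BMP-2 promoter quantified by real-time PCR (45 cycles, 61 °C anneal), reported as IP-to-input Ct ratio. DN-Src by 3 μg vector, PP2 at 10 μM; ICI182780 and tamoxifen at indicated concentrations.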

Experiment [5] is described as follows: Reversal of induction in BMP2 expression in mouse MC3T3-E1 cells transfected with dominant-negative mutant Src expression vector at 1 uM by Western blot. It counts as functional, cell-based. Put shortly:
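Src phosphorylation, ERα nuclear translocation and BMP-2 protein analysed by Western blot with ECL detection. Three independent experiments.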
(In general: In western blotting, separated proteins are transferred to a membrane and probed.)

The test system of experiment [6] is Osteoblast. As to the kind of experiment: Effect on transforming growth factor beta 3 gene expression in rat primary osteoblast cells assessed as expression ratio of treated to untreated control by microarray analysis. The experiment is classed as functional. Put shortly: (§2)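 Resveratrol-treated and vehicle-treated primary osteoblasts were profiled on a mouse osteogenesis-focused cDNA array (GEArray Q series) built to track gene expression during osteogenic differentiation. Each gene's signal in treated cells was expressed as a ratio to untreated control.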

Experiment [7] deals with Osteoblast. As to the kind of experiment: Effect on ornithine decarboxylase gene expression in rat primary osteoblast cells assessed as expression ratio of treated to untreated control by microarray analysis. The experiment is classed as functional. Put shortly:
as §2

In experiment [8] the target is T1, Estrogen receptor (Mus musculus) (UniProt P19785).
T1 sequence (whole entry): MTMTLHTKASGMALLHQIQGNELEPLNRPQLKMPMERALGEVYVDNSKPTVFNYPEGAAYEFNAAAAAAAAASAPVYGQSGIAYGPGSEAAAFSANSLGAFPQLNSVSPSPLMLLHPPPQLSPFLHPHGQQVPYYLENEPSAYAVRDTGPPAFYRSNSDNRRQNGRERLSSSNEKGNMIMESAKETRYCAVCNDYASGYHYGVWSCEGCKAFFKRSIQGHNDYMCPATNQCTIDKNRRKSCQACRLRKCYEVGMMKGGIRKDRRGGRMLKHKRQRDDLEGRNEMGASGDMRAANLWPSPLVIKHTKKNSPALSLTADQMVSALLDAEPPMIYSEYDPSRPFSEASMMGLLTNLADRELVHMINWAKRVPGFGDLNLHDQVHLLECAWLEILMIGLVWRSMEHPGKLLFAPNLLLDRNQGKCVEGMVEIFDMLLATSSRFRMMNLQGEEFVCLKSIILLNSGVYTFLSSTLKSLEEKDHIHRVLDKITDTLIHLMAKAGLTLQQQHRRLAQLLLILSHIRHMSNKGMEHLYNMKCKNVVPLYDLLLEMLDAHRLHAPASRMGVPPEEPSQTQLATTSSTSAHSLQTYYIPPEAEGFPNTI
The experiment can be described thus: Reversal of increase in DNA-binding activity of ERalpha in nuclear extracts of mouse MC3T3-E1 cells by electrophoretic mobility shift assays in presence of short interfering ER alpha-RNA. The experiment is classed as cell-based. Put shortly: (§3)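 Nuclear extracts of MC3T3-E1 cells. ER-binding probe [α-32P]dCTP end-labeled, 20-min binding at room temperature, 5-fold unlabeled competitor where used. Complexes resolved on 5% nondenaturing PAGE in Tris-borate-EDTA pH 8.3, then autoradiography.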
Background: In EMSA bound probe runs differently from free probe, usually more slowly.

In experiment [9] the target is T1, Estrogen receptor (Mus musculus). As to the kind of experiment: Reversal of increase in DNA-binding activity of ERalpha in nuclear extracts of mouse MC3T3-E1 cells by electrophoretic mobility shift assays in presence of PP2. It counts as cell-based. In short, it runs like this:
as §3

Experiment [10] can be described thus: Reversal of increase in BMP2 expression in mouse MC3T3-E1 cells expressing small interfering RNA for FOXA1 protein at 1 uM by Western blot. It counts as functional, cell-based.
Experiment [11] addresses RAC-alpha serine/threonine-protein kinase (Homo sapiens) (UniProt P31749). The experiment can be described thus: Inhibition of IGF-induced Akt phosphorylation in human MDA-MB-231 cells by Western blot. The experiment is classed as cell-based. In short, it runs like this: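 MDA-MB-231 cells, control or treated, stimulated with or without IGF; lysates analyzed by Western blot for Akt phosphorylation.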

The next experiment concerns MDA-MB-231. As to the kind of experiment: Reversal of induction of FOXO3a nuclear accumulation in human MDA-MB-231 cells transfected with constitutively activated Akt mutant. It counts as functional, cell-based.
For experiment [12], the system named is Osteoblast. As to the kind of experiment: Effect on alkaline phosphatase 2 gene expression in rat primary osteoblast cells assessed as expression ratio of treated to untreated control by microarray analysis. The experiment is classed as functional.
In experiment [13] the test system is Osteoblast. The experiment can be described thus: Effect on procollagen 4 alpha 1 gene expression in rat primary osteoblast cells assessed as expression ratio of treated to untreated control by microarray analysis. The experiment is classed as functional. Put shortly: as §2
The test system of experiment [14] is Osteoblast. As to the kind of experiment: Increase in proliferation of rat primary osteoblast cells at 0.1 to 10 uM after 24 hr by flow cytometry. It counts as functional, cell-based. (A flow cytometer gives signals particle by particle.)
The next experiment concerns MCF7. As to the kind of experiment: Antiproliferative activity against human MCF7 cells at 1 uM by flow cytometry. The experiment is classed as functional, cell-based. In short, it runs like this: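 Proliferation was measured by DNA flow cytometry. Incubations were run in triplicate across three separate experiments, and values are means ± S.D.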
Experiment [15] has as its target Alkaline phosphatase, germ cell type (Homo sapiens) (UniProt P10696). As to the kind of experiment: Increase in ALP activity in human MG63 cells at 0.1 to 10 uM after 7 days. It counts as cell-based. The following applies: MG-63.
The test system of experiment [16] is MC3T3-E1. As to the kind of experiment: Inhibition of TNF-alpha-induced apoptosis in mouse MC3T3-E1 cells after 24 hrs by flow cytometry. It counts as functional, cell-based. In short, it runs like this:
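Cells washed in PBS, held 30 min in 0.5% Triton X-100/PBS/0.05% RNase A, then propidium iodide (50 μg/ml) added and kept on ice 15–30 min. Apoptosis is the hypodiploid fraction below the G0/G1 peak, by flow cytometry. Run in triplicate and repeated on three occasions.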

Another experiment deals with T47D. The experiment can be described thus: Reduction in anchorage-independent colony formation of human T47D cells at 1 uM by soft agar colony forming assay. The experiment is classed as functional, cell-based. In short, it runs like this:
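Seeded in 0.35% noble agar in DMEM/10% FBS over a 0.7% agar bed. Colonies of at least 50 μm counted after 3 weeks under a dissecting microscope, six replicates per treatment. Three separate experiments.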

Experiment [17] relates to Osteoblast. As to the kind of experiment: Effect on bone morphogenetic protein 3 gene expression in rat primary osteoblast cells assessed as expression ratio of treated to untreated control by microarray analysis. It counts as functional.
Experiment [18] concerns Osteoblast. As to the kind of experiment: Effect on bone morphogenetic protein 6 gene expression in rat primary osteoblast cells assessed as expression ratio of treated to untreated control by microarray analysis. It counts as functional.
The test system of experiment [19] is Osteoblast. The experiment can be described thus: Effect on bone morphogenetic protein 8b gene expression in rat primary osteoblast cells assessed as expression ratio of treated to untreated control by microarray analysis. It counts as functional.
In experiment [20] the test system is Osteoblast. As to the kind of experiment: Effect on ubiquitin-conjugating enzyme E2D 3 gene expression in rat primary osteoblast cells assessed as expression ratio of treated to untreated control by microarray analysis. It counts as functional. In short, it runs like this: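 GEArray Q series Mouse Osteogenesis cDNA array profiling osteogenic-differentiation genes in treated versus vehicle-treated primary osteoblasts.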

Experiment [21] deals with Osteoblast. The experiment can be described thus: Effect on procollagen 1 alpha 2 gene expression in rat primary osteoblast cells assessed as expression ratio of treated to untreated control by microarray analysis. It counts as functional. Put shortly:
as §2

Structures are written as SMILES. Activity calls are given as the source filed them. No cut-off for these calls is given here.

RAC-alpha serine/threonine-protein kinase (Homo sapiens), sequence (P31749 whole entry): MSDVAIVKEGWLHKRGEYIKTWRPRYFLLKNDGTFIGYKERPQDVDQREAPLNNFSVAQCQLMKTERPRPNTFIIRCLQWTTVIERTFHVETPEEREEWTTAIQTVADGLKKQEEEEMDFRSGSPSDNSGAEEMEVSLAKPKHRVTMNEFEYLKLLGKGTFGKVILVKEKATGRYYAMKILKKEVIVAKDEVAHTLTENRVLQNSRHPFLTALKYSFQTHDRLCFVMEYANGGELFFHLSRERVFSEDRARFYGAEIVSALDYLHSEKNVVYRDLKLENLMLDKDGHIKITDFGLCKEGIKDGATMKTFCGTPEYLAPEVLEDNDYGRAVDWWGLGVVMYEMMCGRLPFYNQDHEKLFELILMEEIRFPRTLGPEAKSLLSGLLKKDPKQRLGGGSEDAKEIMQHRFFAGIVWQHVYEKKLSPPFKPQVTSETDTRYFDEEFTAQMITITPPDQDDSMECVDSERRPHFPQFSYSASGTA
Alkaline phosphatase, germ cell type (Homo sapiens), sequence (P10696 20-503 limits assumed): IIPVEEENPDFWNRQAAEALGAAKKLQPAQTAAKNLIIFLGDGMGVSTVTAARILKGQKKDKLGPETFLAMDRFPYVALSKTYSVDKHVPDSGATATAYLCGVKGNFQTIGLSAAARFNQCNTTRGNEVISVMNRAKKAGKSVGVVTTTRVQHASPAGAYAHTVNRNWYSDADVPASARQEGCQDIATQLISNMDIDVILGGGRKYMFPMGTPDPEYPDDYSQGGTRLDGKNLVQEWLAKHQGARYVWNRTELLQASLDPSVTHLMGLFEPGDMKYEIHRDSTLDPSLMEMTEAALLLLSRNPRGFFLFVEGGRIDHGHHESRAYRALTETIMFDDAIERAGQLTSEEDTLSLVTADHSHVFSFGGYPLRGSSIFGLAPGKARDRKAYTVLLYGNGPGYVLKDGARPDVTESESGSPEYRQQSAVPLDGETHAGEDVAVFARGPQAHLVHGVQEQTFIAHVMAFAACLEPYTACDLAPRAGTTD

Take `Oc1ccc(/C=C/c2cc(O)cc(O)c2)cc1` [RESVERATROL]: the result (in the experiment with Osteoblast [1]; with MC3T3-E1 [2]; in experiment [5]; in [8]; in [9]; in [10]) was Active. Besides, the result (in experiment [11]; in the experiment on MDA-MB-231; in the experiment with Osteoblast [14]; in the experiment on MCF7; in [15]; in the experiment with MC3T3-E1 [16]) was Active. The outcome in the experiment on T47D was Active. In the experiment on MC3T3-E1 [3], the result was inactive. Further, the Activity result in the experiment with MC3T3-E1 [4] was “Dose-dependent effect”. In addition, the Ratio stood at 2.56 with Osteoblast [6]; 2.79 with Osteoblast [7]; 8.63 with Osteoblast [12]; 8.15 in the experiment with Osteoblast [13]; 0.27 with Osteoblast [17]; 3.38 in the experiment with Osteoblast [18]. In addition, the values for the Ratio in the experiment with Osteoblast [19], in the experiment on Osteoblast [20] and in the experiment on Osteoblast [21] were 1.82, 3.73 and 8.24, respectively.

The record behind these values is ChEMBL document CHEMBL1156469 (2007).
